Results on four compounds are retold here after ChEMBL document CHEMBL1772954, “Antifungal, cytotoxic and SAR studies of a series of N-alkyl, N-aryl and N-alkylphenyl-1,4-pyrrolediones and related compounds” (Bioorg Med Chem, 2011).

Converted amounts (≈) assume the structure as drawn.

The subject of one data set is Candida albicans. The data set can be described thus: Antifungal activity against Candida albicans ATCC 10213. Type of data set: functional. A digest of the protocol: (§1)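 CLSI M27-A3 broth microdilution in RPMI-1640 buffered to pH 7.0 with MOPS. Inoculum 1-5 × 10^3 CFU/mL. Compound twofold dilutions from 250 to 0.24 µg/ml, final DMSO <1%. Incubated at 35 °C in a moist, dark chamber and read at 48 h. MIC is the lowest concentration giving total growth inhibition. For MFC, 5 µL from clear wells was plated in duplicate on SDA; MFC is the lowest concentration with no growth.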

In another data set the test system is Aspergillus fumigatus. Briefly: Antifungal activity against Aspergillus fumigatus ATCC 26934. Type of data set: functional. A digest of the protocol: (§2)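 Broth microdilution per CLSI M38-A2 in RPMI-1640 with MOPS at pH 7.0. Inoculum 1-5 × 10^3 CFU/mL, with twofold compound dilutions spanning 250-0.24 µg/ml (final DMSO <1%). Plates incubated at 35 °C, moist and dark, and read when the control fungus had grown. MIC is total growth inhibition. MFC comes from subculturing clear wells in duplicate onto SDA.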

The subject of a further data set is Nannizzia gypsea. The data set can be described thus: Antifungal activity against Microsporum gypseum C 115 2000. Type of data set: functional. A digest of the protocol: (§3)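 Dermatophytes tested by CLSI M38-A2 microdilution in MOPS-buffered RPMI-1640 at pH 7.0. Inoculum 1-5 × 10^3 CFU/mL; compounds 250 to 0.24 µg/ml in twofold steps, final DMSO <1%. Incubated at 28 °C in a moist, dark chamber and read according to control growth. MIC is the lowest concentration with complete inhibition. MFC is the lowest concentration with no growth after duplicate subculture on SDA.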

For a further data set, the system named is Saccharomyces cerevisiae. The data set can be described thus: Antifungal activity against Saccharomyces cerevisiae ATCC 9763. The format is functional. The method in brief: as §1
The subject of a further data set is NCI-H460. Briefly: Cytotoxicity against human H460 cells assessed as cell growth after 2 days by sulforhodamine B assay. The format is functional. The conditions noted are these: NCI-H460, 48 h. A digest of the protocol: (§4)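 NCI cell lines were run by the Monks method: cells were plated with compounds from DMSO stocks and incubated 2 days at 37 °C in 5% CO2, in duplicate. Cells were fixed with cold TCA, stained with 0.4% SRB, and the bound dye was solubilized in 10 mM tris-base and read at 515 nm. The zero-day control was subtracted, and GI50 was taken from the curves.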
Background: Sulforhodamine B stains cellular protein and so reports cell mass.

The test system of another data set is Cryptococcus neoformans. The data set can be described thus: Antifungal activity against Cryptococcus neoformans ATCC 32264. The format is functional. A digest of the protocol: as §1
Data set [1] relates to Trichophyton mentagrophytes. The data set can be described thus: Antifungal activity against Trichophyton mentagrophytes ATCC 9972. The format is functional. A digest of the protocol: as §3
In the next data set the test system is Trichophyton rubrum. Briefly: Antifungal activity against Trichophyton rubrum C 113 2000. The format is functional. The method in brief: as §3
A further data set has as its system Aspergillus flavus. Briefly: Antifungal activity against Aspergillus flavus ATCC 9170. The format is functional. The method in brief: as §2
Another data set concerns SF-268. Briefly: Cytotoxicity against human SF268 cells assessed as cell growth after 2 days by sulforhodamine B assay. Type of data set: functional. Conditions: SF-268, 48 h. The method in brief:
as §4

The next data set concerns MCF7. The data set can be described thus: Cytotoxicity against human MCF7 cells assessed as cell growth after 2 days by sulforhodamine B assay. The format is functional. The conditions noted are these: MCF7, 48 h. A digest of the protocol:
as §4

Data set [2] in a line: Cytotoxicity against human erythrocytes assessed as hemolysis by spectrometric analysis. The format is cell-based, Erythrocyte. A digest of the protocol: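 Human heparinized red blood cells were washed in PBS at pH 7.0 and suspended at 4% in sterile 5% glucose. Compounds from DMSO stocks were diluted in 5% glucose to final concentrations of 250 to 0.24 µg/ml and incubated with the cells at 37 °C. Released hemoglobin was read at 540 nm. HC50 is the concentration giving 50% lysis relative to the drug-free value.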

Another data set concerns Aspergillus niger. The data set can be described thus: Antifungal activity against Aspergillus niger ATCC 9029. Type of data set: functional. A digest of the protocol: as §2
A further data set has as its system Candida tropicalis. Briefly: Antifungal activity against Candida tropicalis C 131 2000. Type of data set: functional. The method in brief:
as §1

What is called MFC is the lowest tested concentration that kills the fungus rather than only halting it. A high value points to weaker fungicidal potency. By MIC is commonly meant the lowest concentration found to suppress growth. Higher therefore signals a less susceptible organism. As a reminder, the GI50 is the concentration that inhibits growth by half. By HC50 is commonly meant the concentration giving 50% haemolysis. With `CCCN1C(=O)C=CC1=O`, the MFC against Candida albicans is 125 µg/mL (≈ 898 µM); in the data set on Aspergillus fumigatus it was 31.2 µg/mL (≈ 225 µM); against Nannizzia gypsea, 7.81 µg/mL (≈ 56.1 µM); in the data set with Saccharomyces cerevisiae, 31.2 µg/mL (≈ 225 µM); in the data set on Cryptococcus neoformans, 15.6 µg/mL (≈ 112 µM); in [1], 7.81 µg/mL (≈ 56.1 µM). Besides, the MFC against Trichophyton rubrum worked out at 7.81 µg/mL (≈ 56.1 µM); against Aspergillus flavus, 15.6 µg/mL (≈ 112 µM); in the data set on Aspergillus niger, 15.6 µg/mL (≈ 112 µM); against Candida tropicalis, 125 µg/mL (≈ 898 µM). In addition, the MIC was found to be 62.5 µg/mL (≈ 449 µM) against Candida albicans; 15.6 µg/mL (≈ 112 µM) in the data set on Aspergillus fumigatus; 3.9 µg/mL (≈ 28 µM) with Nannizzia gypsea; 15.6 µg/mL (≈ 112 µM) in the data set on Saccharomyces cerevisiae; 7.81 µg/mL (≈ 56.1 µM) in the data set with Cryptococcus neoformans; 7.81 µg/mL (≈ 56.1 µM) in data set [1]. Besides, the MIC against Trichophyton rubrum turned out to be 3.9 µg/mL (≈ 28 µM); against Aspergillus flavus, 15.6 µg/mL (≈ 112 µM); against Aspergillus niger it was 15.6 µg/mL (≈ 112 µM); in the data set on Candida tropicalis, 62.5 µg/mL (≈ 449 µM). The GI50 with NCI-H460, in the data set on SF-268 and in the data set with MCF7 was more than 10 µg/mL in each case. Besides, in [2], the HC50 was more than 250 µg/mL.

Regarding `CCN1C(=O)C=CC1=O` [N-ETHYLMALEIMIDE], the MFC in the data set with Candida albicans came to 250 µg/mL (≈ 2000 µM); against Aspergillus fumigatus it was 31.2 µg/mL (≈ 250 µM); with Nannizzia gypsea, 7.81 µg/mL (≈ 62.4 µM); against Saccharomyces cerevisiae, 15.6 µg/mL (≈ 125 µM); against Cryptococcus neoformans it was 31.2 µg/mL (≈ 250 µM); in data set [1], 15.6 µg/mL (≈ 125 µM). Moreover, the MFC in the data set with Trichophyton rubrum turned out to be 3.9 µg/mL (≈ 31.2 µM); against Aspergillus flavus it was 15.6 µg/mL (≈ 125 µM); in the data set on Aspergillus niger, 15.6 µg/mL (≈ 125 µM); with Candida tropicalis, 125 µg/mL (≈ 999 µM). Also, the MIC in the data set with Candida albicans was determined as 62.5 µg/mL (≈ 499 µM); against Aspergillus fumigatus, 15.6 µg/mL (≈ 125 µM); against Nannizzia gypsea it was 7.81 µg/mL (≈ 62.4 µM); with Saccharomyces cerevisiae, 7.81 µg/mL (≈ 62.4 µM); with Cryptococcus neoformans, 15.6 µg/mL (≈ 125 µM); in data set [1], 7.81 µg/mL (≈ 62.4 µM). Also, the MIC was found to be 3.9 µg/mL (≈ 31.2 µM) against Trichophyton rubrum, 15.6 µg/mL (≈ 125 µM) in the data set with Aspergillus flavus, 7.81 µg/mL (≈ 62.4 µM) in the data set with Aspergillus niger and 62.5 µg/mL (≈ 499 µM) in the data set with Candida tropicalis. Also, the concentration for 50% growth inhibition (GI50) was 6.7 µg/mL (≈ 53.5 µM) in the data set on NCI-H460, 6.5 µg/mL (≈ 51.9 µM) with SF-268 and 9.9 µg/mL (≈ 79.1 µM) in the data set on MCF7. The HC50 in [2] is more than 250 µg/mL.

As to `COc1ccc(N2C(=O)C=CC2=O)c(OC)c1`, the MFC in the data set on Candida albicans came out at 15.6 µg/mL (≈ 67 µM); with Aspergillus fumigatus, 62.5 µg/mL (≈ 268 µM); against Nannizzia gypsea, 7.81 µg/mL (≈ 33.5 µM); against Saccharomyces cerevisiae, 7.81 µg/mL (≈ 33.5 µM); in the data set with Cryptococcus neoformans, 7.81 µg/mL (≈ 33.5 µM); in data set [1], 3.9 µg/mL (≈ 16.7 µM). Besides, the MFC in the data set with Trichophyton rubrum is 7.81 µg/mL (≈ 33.5 µM); in the data set with Aspergillus flavus, 125 µg/mL (≈ 536 µM); with Aspergillus niger, 62.5 µg/mL (≈ 268 µM); with Candida tropicalis it was 15.6 µg/mL (≈ 67 µM). For the same compound, the MIC was 15.6 µg/mL (≈ 67 µM) with Candida albicans; 31.2 µg/mL (≈ 134 µM) against Aspergillus fumigatus; 3.9 µg/mL (≈ 16.7 µM) against Nannizzia gypsea; 7.81 µg/mL (≈ 33.5 µM) in the data set on Saccharomyces cerevisiae; 7.81 µg/mL (≈ 33.5 µM) in the data set with Cryptococcus neoformans; 3.9 µg/mL (≈ 16.7 µM) in data set [1]. Moreover, the MIC against Trichophyton rubrum worked out at 3.9 µg/mL (≈ 16.7 µM); against Aspergillus flavus, 62.5 µg/mL (≈ 268 µM); with Aspergillus niger, 15.6 µg/mL (≈ 67 µM); against Candida tropicalis it was 15.6 µg/mL (≈ 67 µM). Also, the GI50 in the data set with NCI-H460, in the data set on SF-268 and in the data set on MCF7 was more than 10 µg/mL each time. Further, the HC50 in data set [2] is more than 250 µg/mL.

For the compound `O=C(O)/C=C\C(=O)NCCCCc1ccccc1`, the MFC (with Candida albicans; against Aspergillus fumigatus; against Nannizzia gypsea; in the data set with Saccharomyces cerevisiae; in the data set with Cryptococcus neoformans; in data set [1]) was more than 250 µg/mL in each case. Besides, the MFC with Trichophyton rubrum, in the data set on Aspergillus flavus, against Aspergillus niger and against Candida tropicalis was more than 250 µg/mL in each case. Moreover, the MIC (with Aspergillus fumigatus; against Nannizzia gypsea; against Saccharomyces cerevisiae; against Cryptococcus neoformans; in data set [1]; in the data set with Trichophyton rubrum) was more than 250 µg/mL throughout. Moreover, the MIC against Aspergillus flavus, with Aspergillus niger and in the data set on Candida tropicalis was more than 250 µg/mL each time.
